Measurements: ChEMBL document CHEMBL1122189, “Preliminary studies of mesoionic 3-(substituted-aryl)-psi-oxatriazoles as potential antihypertensive agents” (1982)

How the values were obtained:
Rattus norvegicus [1] = assay: Hypotensive response (systolic blood pressure) was determined at 30 minutes for a dose of 10 mg/kg administered and 1 mL of corn oil in rat; format: functional, Artery
Summary of the method: (§1)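 Male Sprague–Dawley rats (250-350 g), femoral artery cannulated under sodium pentobarbital (35 mg/kg ip), restrained supine. Heparin–saline injected into the cannula before recording. Single oral gavage dose in corn oil. Systolic and diastolic pressure taken 30 min after dosing, given as mean (±SE) percent decrease from base line, base line being pressure of animals given 1 mL corn oil.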

Rattus norvegicus [2] = assay: Hypotensive response (diastolic blood pressure) was determined at 30 minutes for a dose 10 mg/kg administered and 1 mL of corn oil in rat; format: functional, Artery; summary of the method: as §1
Rattus norvegicus [3] = assay: Hypotensive response for decrease in blood pressure was determined for a dose 1 mg/kg of in rat; format: functional
Summary of the method: (§2)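 Male Sprague–Dawley rats (250-350 g), femoral artery cannulated under sodium pentobarbital (35 mg/kg ip); pressure recorded by transducer after recovery from anesthesia. Oral gavage in under 1 mL corn oil, doses 1-90 mg/kg; vehicle controls got 1 mL corn oil. Recorded continuously for 30 min, then at intervals. Result is mean (±SE) percent decrease in […] from post-anesthesia base line over the first hour.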

Rattus norvegicus [4] = assay: Hypotensive response for decrease in blood pressure was determined for a dose 45 mg/kg of in rat; format: functional; summary of the method: as §2
Rattus norvegicus [5] = assay: Hypotensive response for decrease in blood pressure was determined for a dose 3 mg/kg of in rat; format: functional; summary of the method: as §2
Rattus norvegicus [6] = assay: Hypotensive response for decrease in blood pressure was determined for a dose 10 mg/kg of in rat; format: functional; summary of the method: as §2
Rattus norvegicus [7] = assay: Hypotensive response for decrease in blood pressure was determined for a dose 90 mg/kg of in rat; format: functional; summary of the method: as §2
Rattus norvegicus [8] = assay: Hypotensive response for decrease in blood pressure was determined for a dose 15 mg/kg of in rat; format: functional; summary of the method: as §2
Rattus norvegicus [9] = assay: Hypotensive response for decrease in blood pressure was determined for a dose 0 mg/kg + 1 mL corn oil in rat; format: functional; summary of the method: as §2
Rattus norvegicus [10] = assay: Hypotensive response for decrease in blood pressure was determined for a dose 25 mg/kg of in rat; format: functional; summary of the method: as §2

| Compound | Decrease in blood pressure (Rattus norvegicus [1]) | Decrease in blood pressure (Rattus norvegicus [2]) | other results |
| --- | --- | --- | --- |
| [O-]c1n[n+](-c2ccc(Cl)cc2)no1 | 47% | 47.9% |  |
| [O-]c1n[n+](-c2ccc(Cl)c(Cl)c2)no1 | 31.7% | 30.9% |  |
| [O-]c1n[n+](-c2c(Cl)cccc2Cl)no1 | 11.5% | 8.3% |  |
| O=[N+]([O-])c1ccc(-[n+]2noc([O-])n2)cc1 | 24.8% | 23.8% |  |
| [O-]c1n[n+](-c2ccccc2)no1 | 51.7% | 52.3% |  |
| COc1ccc(-[n+]2noc([O-])n2)cc1 | 22.2% | 20% |  |
| Cc1ccc(-[n+]2noc([O-])n2)cc1 | 28.5% | 27.5% | Decrease in blood pressure (Rattus norvegicus [3]): 13.9%; Decrease in blood pressure (Rattus norvegicus [4]): 53%; Decrease in blood pressure (Rattus norvegicus [5]): 23.5%; Decrease in blood pressure (Rattus norvegicus [6]): 28%; Decrease in blood pressure (Rattus norvegicus [7]): 75.3%; Decrease in blood pressure (Rattus norvegicus [8]): 37.6%; Decrease in blood pressure (Rattus norvegicus [9]): 0%; Decrease in blood pressure (Rattus norvegicus [10]): 48.1% |
